Data set [1] is described as follows: Cytotoxicity against human MT4 cells. The class given is cell-based. In outline:
(§1)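 MT4 cells infected with HIV-1 (III_B) or HIV-2 (ROD), run in parallel with stavudine as positive control; antiviral IC50 and cytotoxic CC50 determined, selectivity index derived.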

A short description of data set [2]: Selectivity index, ratio of CC50 for human MT4 cells to IC50 for antiviral activity against HIV-1 IIIB infected in MT4 cells. It counts as toxicity, cell-based. The following applies: read-out: Ratio CC50/IC50. In outline: (§2)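 MT4 cells infected with HIV-1 IIIB or HIV-2 ROD and tested in parallel with stavudine (d4T) as positive control. Antiviral IC50 and cytotoxic CC50 were both determined in MT4 cells. Selectivity index is CC50/IC50.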

The next data set is described as follows: physchem. The note with it: phosphate buffered saline, pH 7.4.
Data set [3] relates to Human immunodeficiency virus 1. As to the kind of experiment: Antiviral activity against wild type HIV-1 3B infected in human MT4 cells. The class given is functional, organism-based. The following applies: Human immunodeficiency virus 1, 3B. In outline: as §1
The nature of data set [4]: Selectivity index, ratio of CC50 for human MT4 cells to IC50 for antiviral activity against HIV-2 ROD infected in human MT4 cells. The class given is toxicity, cell-based. The following applies: read-out: Ratio CC50/IC50. In outline:
as §2

Data set [5] relates to Human immunodeficiency virus 1. As to the kind of experiment: Potency index, ratio of stavudine IC50 to test compound IC50 for antiviral activity against wild type HIV-1 3B infected in wild type human C8166 cells. It counts as functional.
Data set [6] relates to Human immunodeficiency virus 1. As to the kind of experiment: Antiviral activity against HIV-1 […] infected in thymidine kinase deficient human C8166 cells. The class given is functional, organism-based, 3B.
Data set [7] deals with Human immunodeficiency virus 2. As to the kind of experiment: Antiviral activity against HIV-2 ROD infected in human MT4 cells. The note with it: Human immunodeficiency virus 2, ISOLATE ROD.
The test system of data set [8] is Human immunodeficiency virus 1. As to the kind of experiment: Antiviral activity against wild type HIV-1 3B infected in wild type human C8166 cells. The following applies: Human immunodeficiency virus 1, 3B. It counts as functional, organism-based.
Data set [9] relates to Human immunodeficiency virus 2. As to the kind of experiment: Potency index, ratio of stavudine IC50 to test compound IC50 for antiviral activity against HIV-2 ROD infected in human MT4 cells.
In data set [10] the test system is Human immunodeficiency virus 1. As to the kind of experiment: Potency index, ratio of stavudine IC50 to test compound IC50 for antiviral activity against HIV-1 3B infected in human MT4 cells. The class given is functional. In outline:
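MT4 cells infected with HIV-1 (IIIB) or HIV-2 (ROD). Test compounds were assayed alongside stavudine as the positive control, and antiviral IC50 was determined for each. Cytotoxicity (CC50) and selectivity index were determined in the same screen.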

The nature of data set [11]: Prodrug activation in acetone-d6 and Trizma buffer assessed as carboxypeptidase Y (unknown origin)-mediated (S)-2-((((2S,5R)-5-(5-methyl-2,4-dioxo-3,4-dihydropyrimidin-1(2H)-yl)-2,5-dihydrofuran-2-yl)methoxy)oxidophosphorylamino)propanoate metabolite formation at 5 mg incubated for 7 mins to 2 hrs by 31P NMR analysis. The class given is ADME, Homo sapiens. In outline:
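Compound dissolved in acetone-d6 with Trizma buffer (pH 7.6), treated with carboxypeptidase Y; ³¹P NMR spectra recorded over time, blank spectrum at 25 °C, conversion of parent diastereoisomer peaks to the intermediate monitored by chemical shift changes.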

Data set [12] is described as follows: Prodrug activation in acetone-d6 and Trizma buffer assessed as carboxypeptidase Y (unknown origin)-mediated 3-(pentafluoro-lambda6-sulfanyl)phenol metabolite formation at 5 mg incubated for 1.25 hrs by 19F NMR analysis. It counts as ADME, Homo sapiens.
Where [13] appears, read: Human immunodeficiency virus 1, 3B, C8166, read-out: IC50.

Values after ≈ are worked out from the molar mass of the structure shown. Some results are limits rather than exact numbers.

In the case of `COC(=O)[C@H](C)NP(=O)(OC[C@@H]1C=C[C@H](n2cc(C)c(=O)[nH]c2=O)O1)Oc1ccc(C(F)(F)F)cc1` (stereo partly specified), in data set [1], half-maximal cytotoxicity (CC50) was put at 42900 nM. Also, the selectivity ratio in [2] came out at 1160; in data set [4], 912. The solubility (kinetic) at 2 h in “physchem” is more than 100 µM. Besides, the IC50 amounted to 37 nM in [3], 75 nM in [6] (setting [13]), 47 nM in data set [7] and 22 nM in [8]. For the same compound, in [5], the “Ratio IC50” value is on record as 180.
In the case of `COC(=O)[C@H](C)NP(=O)(OC[C@@H]1C=C[C@H](n2cc(C)c(=O)[nH]c2=O)O1)Oc1cccc(C(F)(F)F)c1` (stereo partly specified), in data set [1], it took 66100 nM to reach half-maximal cytotoxicity (CC50). Also, the selectivity ratio in [2] was found to be 1610; in data set [4], 1350. Also, the solubility (kinetic) at 2 h in “physchem” was more than 100 µM. Also, the IC50 in [3] was 41 nM; in [6] it was “Not Active”; in [7], 49 nM; in data set [8], 39 nM.
With `COC(=O)[C@H](C)NP(=O)(OC[C@@H]1C=C[C@H](n2cc(C)c(=O)[nH]c2=O)O1)Oc1cccc(S(F)(F)(F)(F)F)c1` (stereo partly specified), in data set [1], the CC50 was 52600 nM. For the same compound, the selectivity ratio in [2] was 1750; in data set [4], 1460. Also, the figures for the “Ratio IC50” value in [9], in [5] and in [10] were more than 10, 75 and more than 10, respectively. In the data set “physchem”, this compound gave a solubility (kinetic) at 2 h of more than 100 µM. The IC50 in [3] was found to be 30 nM; in data set [6] (setting [13]), 335 nM; in data set [7], 36 nM; in data set [8], 54 nM. For the same compound, the Drug metabolism entry in data set [11] and in data set [12] was “Metabolite_Detected” throughout.
`COC(=O)C1=C(C)NC(C)=C(C(=O)OCCN(C)Cc2ccccc2)C1c1cccc([N+](=O)[O-])c1` (stereo unspecified) [NICARDIPINE] showed a kinetic solubility at 2 h in the data set “physchem” of 10 to 30 µM (≈ 4.8 to 14.4 µg/mL).
As to `Cc1cn([C@H]2C=C[C@@H](CO)O2)c(=O)[nH]c1=O` [STAVUDINE], in [1], the CC50 came out at 313000 nM. The selectivity ratio in [2] was determined as 782; in data set [4], 695. In the data set “physchem”, this compound showed a kinetic solubility at 2 h of more than 100 µM. Besides, the IC50 in data set [3] was 400 nM; in data set [6], “Not Active”; in data set [7], 450 nM; in data set [8], 4060 nM.
The compound `COC(=O)[C@H](C)NP(=O)(OC[C@@H]1C=C[C@H](n2cc(C)c(=O)[nH]c2=O)O1)Oc1ccccc1` (stereo partly specified) came in with a CC50 in data set [1] of 251000 nM. Also, the selectivity ratio in data set [2] worked out at 1200; in [4], 930. Moreover, the IC50 came to 210 nM in data set [3], 320 nM in data set [6] (setting [13]), 270 nM in data set [7] and 300 nM in data set [8].

For orientation: CC50 means the concentration giving 50% cytotoxicity. Read a low CC50 as harm at low concentration. The term solubility (kinetic) denotes solubility judged after dilution from a stock solution rather than from solid. By IC50 is commonly meant the midpoint of a concentration-inhibition curve.

These data come from ChEMBL document CHEMBL4406893 (Bioorg Med Chem Lett, 2019).
